Measurements from publication PMC8157400 (Chemical Science, 2020).

Experiments:
[1] = system: IGROV-1 cells; experiment: Antibody recruitment / binding on cells, flow cytometry; format: cell-based, human
[2] = system: IGROV-1 cells; experiment: ADCC assay; format: cell-based, human
[3] = system: IGROV-1 cells; settings: IGROV-1 cells (EGFR/FR-α double positive); cited from earlier work
[4] = system: folate receptor-a (FR-α); settings: cited from earlier work
[5] = system: IGROV-1 cells (FR-α+); experiment: Antibody recruitment to cancer cells, fluorescence microscopy; format: cell-based, human; settings: Fc-ARM2 100 nM
[6] = system: A549 lung cancer cells (FR-α−); experiment: ADCC assay; format: cell-based, human; settings: Fc-ARM2 + anti-CD20, 16 h, E/T 1-8, n = 3, Fig. S7
[7] = system: KHYG-1/CD16a-158V NK cells co-cultured with IGROV-1 cells; experiment: IFN-γ secretion from NK cells, ELISA; format: cell-based, human
[8] = system: KHYG-1/CD16a-158V cells co-cultured with IGROV-1 cells; experiment: CD107a mobilization assay, flow cytometry; format: cell-based, human; settings: Fc-ARM2 10 nM + anti-CD20 100 nM, 6 h, E/T = 1
Outline: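 Human NK line KHYG-1 expressing CD16a-158V co-cultured 6 h with FR-α+ IGROV-1 ovarian adenocarcinoma cells (E/T 1) with the indicated reagents. Surface CD107a on NK cells read by flow cytometry. Mean ± SEM; two experimental repeats; one-way ANOVA with Tukey's multiple comparison test.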

[9] = system: IGROV-1 cells; experiment: Mouse IgG recruitment and NK cell activation; format: cell-based, human; settings: Fc-ARM2 10 nM, mouse IgG 100 nM; flow cytometry n = 4; ADCC 16 h n = 3; Fig. S11

SMILES: CC(C)C[C@@H]1NC(=O)[C@H](Cc2c[nH]cn2)NC(=O)[C@H](Cc2c[nH]c3ccccc23)NC(=O)[C@H](C)NC(=O)[C@@H](NC(=O)[C@H](CC(=O)O)NC(=O)CCOCCOCCOCCOCCOCCOCCNC(=O)CC[C@H](NC(=O)c2ccc(NCc3cnc4nc(N)[nH]c(=O)c4n3)cc2)C(=O)O)CSSC[C@@H](C(=O)N[C@H](C(N)=O)[C@@H](C)O)NC(=O)[C@H](Cc2c[nH]c3ccccc23)NC(=O)[C@H](C(C)C)NC(=O)[C@H](CC(C)C)NC(=O)[C@H](CCC(=O)O)NC(=O)CNC1=O [Fc-ARM1]
- Change in MFI of fluorescein-labeled anti-EGFR mAb on cells ([1]; 10 nM Fc-ARM1 added, Fig. S9A): about a six-fold increase in MFI
- ADCC (% cytotoxicity) after 4 h co-culture ([2]; Fc-ARM + anti-CD20, 4 h, E/T 1-8, n = 3, Fig. 4A): did not show detectable cytotoxicity
- Effect on ADCC activity of anti-EGFR mAb [3]: inhibited the ADCC activity

SMILES: Nc1nc(=O)c2nc(CNc3ccc(C(=O)N[C@@H](CCC(=O)O)C(=O)O)cc3)cnc2[nH]1 [FA, folic acid]
- Affinity to FR-α [4]: sub-nanomolar

SMILES: CC(C)C[C@@H]1NC(=O)[C@H](Cc2c[nH]cn2)NC(=O)[C@H](Cc2c[nH]c3ccccc23)NC(=O)[C@H](C)NC(=O)[C@@H]2CSSC[C@H](NC(=O)[C@H](Cc3c[nH]c4ccccc34)NC(=O)[C@H](C(C)C)NC(=O)[C@H](CC(C)C)NC(=O)[C@H](CCC(=O)O)NC(=O)CNC1=O)C(=O)N[C@@H]([C@@H](C)O)C(=O)N[C@H](C(N)=O)CSSC[C@H](NC(=O)CCOCCOCCOCCOCCOCCOCCNC(=O)CC[C@H](NC(=O)c1ccc(NCc3cnc4nc(N)[nH]c(=O)c4n3)cc1)C(=O)O)C(=O)N[C@@H](CC(=O)O)C(=O)N2 [Fc-ARM2]
- Recruitment of Fc-fluorescein (Fc-fluo) to cells ([5]; Fc-fluo 500 nM): recruited the papain-digested Fc fragment of IgG1
- Recruitment of IgG-FITC to cells ([5]; IgG-FITC 500 nM, 30 min, 4 °C): successfully recruited FITC-labeled human IgG (IgG-FITC) to IGROV-1 cells
- Recruitment of IgG-FITC to cells with excess FA ([5]; IgG-FITC 500 nM, FA 100 µM as competitor): diminished IgG-derived fluorescence
- Amount of recruited IgG-FITC (MFI) ([1]; 10 nM Fc-ARM, increasing IgG-FITC, n = 3, Fig. 2E): recruited a higher amount of IgG-FITC compared with Fc-ARM1
- ADCC (% cytotoxicity) with recruited anti-CD20 ([2]; Fc-ARM 10 nM + anti-CD20 100 nM, 16 h, E/T 1-8, LDH assay, n = 3): showed clear target cell killing
- ADCC with increasing concentration of anti-CD20 ([2]; Fc-ARM 10 nM, E/T = 8, 16 h, n = 3, Fig. 4C): induced ADCC more effectively
- ADCC (% cytotoxicity) with excess FA ([2]; Fc-ARM2 10 nM + anti-CD20 100 nM + FA (1 μM), 16 h): eliminated by excess FA
- ADCC with Fc fragment of anti-CD20 ([2]; Fc-ARM2 + Fc fragment of anti-CD20 mAb, n = 3, Fig. 4D): induced cytotoxicity upon recruitment by Fc-ARM2
- ADCC (% cytotoxicity) after 6, 8 and 16 h co-culture ([2]; Fc-ARM + anti-CD20, E/T = 4, Fig. 4B): showed higher cytotoxicity compared with Fc-ARM1 + anti-CD20
- ADCC against A549 cells [6]: ADCC was not induced
- IFN-γ secretion from NK cells ([7]; Fc-ARM2 + anti-CD20, E/T = 8, ELISA of supernatant, Fig. 3B): secretion of interferon-γ (IFN-γ)
- IFN-γ secretion from NK cells after 16 h ([7]; Fc-ARM + anti-CD20, E/T = 4, 16 h, Fig. S8): induced a higher amount of IFN-γ secretion
- Surface mobilization of CD107a on NK cells [8]: surface mobilization of CD107a
- Recruitment of mouse IgG and ADCC [9]: did not work with mouse IgG
